In brackets after ≈: the same amount, converted by molar mass.
Legend:
[1] = Kinetic aqueous solubility of the compound in PBS at pH 7.4 incubated for 18 hrs by LC-MS analysis; type: physicochemical; conditions: read-out: Kinetic_solubility
Leishmania mexicana = assay: Antileishmanial activity against renilla luciferase-expressing Leishmania mexicana promastigotes infected in mouse J774.A1 cells assessed as inhibition of intracellular amastigotes growth incubated for 96 hrs by Renilla luciferase assay; type: functional, organism-based; conditions: J774.A1, 96 h
[2] = Metabolic stability in CD-1 mouse liver microsomes assessed as half life at 1 uM and measured upto 60 mins in presence of NADPH regenerating system by LC-MS/MS analysis; type: ADME, Microsome; conditions: 1 h
Outline: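 Half-life and intrinsic clearance determined by incubation with mouse liver microsomes.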

BJ = assay: Cytotoxicity against human BJ cells assessed as reduction in cell viability incubated for 72 hrs by Cell TiterGlo assay; type: functional, cell-based

Row | SMILES | solubility kinetic at 18 h [1] [µM] | EC50 (Leishmania mexicana) [nM] | t1/2 [2] [min] | EC50 (BJ) [nM]
1 | Cc1cc(Cl)c(Cl)cc1NC(=O)c1ccc(N2CCNCC2)nc1 | 188 (≈ 68.7 µg/mL) | 900 | 30 | 24000
2 | O=C(Nc1cncc(-c2nc3ccccc3s2)c1)c1cc([N+](=O)[O-])c(F)cc1Cl | – | 900 | – | 4900
3 | O=C(Nc1cnc(Cl)c(Cl)c1)c1ccc(N2CCNCC2)c([N+](=O)[O-])c1 | – | 1200 | – | –
4 | Cc1ccc(Br)cc1NC(=O)c1cc([N+](=O)[O-])c(F)cc1Cl | – | 1400 | – | –
5 | O=C(Nc1cccc(Cl)c1)c1ccc(F)c([N+](=O)[O-])c1 | – | 4000 | – | –
6 | Cc1ccc(-c2nc3ccccc3s2)cc1NC(=O)c1cc([N+](=O)[O-])c(N(C)CCN(C)C)cc1Cl | – | 400 | – | 6100
7 | O=C(Nc1cccc(-c2nccs2)c1)c1ccc(N2CCNCC2)c([N+](=O)[O-])c1 | – | 1400 | – | –
8 | Cc1ccc(-c2nc3ccccc3s2)cc1NC(=O)c1cnccc1C#N | – | 51000 | – | –
9 | Cc1ccc(-c2nc3ccccc3s2)cc1NC(=O)c1ccc(Cl)c([N+](=O)[O-])c1 | – | 20000 | – | –
10 | O=C(Nc1cccc(-c2nccs2)c1)c1cc([N+](=O)[O-])c(F)cc1Cl | – | 1300 | – | –
11 | O=C(Nc1ccc(-c2ccccc2)cc1)c1cc([N+](=O)[O-])c(F)cc1Cl | – | 1300 | – | –
12 | Cc1ccc(-c2nc3ccccc3o2)cc1NC(=O)c1cc([N+](=O)[O-])c(N2CCN(C)CC2)cc1Cl | – | 800 | – | 4600
13 | O=C(Nc1cnc(Cl)c(Cl)c1)c1cc([N+](=O)[O-])c(F)cc1Cl | – | 500 | – | –
14 | O=C(Nc1ccc(F)c(Cl)c1)c1cc([N+](=O)[O-])c(F)cc1Cl | – | 1000 | – | –
15 | O=C(Nc1cccc(Cl)c1)c1cc([N+](=O)[O-])c(F)cc1F | – | 600 | – | 1800
16 | O=C(Nc1cccc(Cl)c1)c1ccc(N2CCNCC2)c([N+](=O)[O-])c1 | – | 1400 | – | –
17 | COc1cc(Cl)ncc1C(=O)Nc1cc(-c2nc3ccccc3s2)ccc1C | – | 42000 | – | –
18 | Cc1cc(Cl)c(Cl)cc1NC(=O)c1cc([N+](=O)[O-])c(N2CCNCC2)cc1Cl | 5.3 (≈ 2.35 µg/mL) | 100 | 56 | 14200
19 | Cc1ccc(-c2nc3ccccc3s2)cc1NC(=O)c1ccc(F)nc1 | – | 6400 | – | –
20 | Cc1ccc(NC(=O)c2cc([N+](=O)[O-])c(F)cc2Cl)cc1 | – | 1200 | – | –
21 | O=C(Nc1ccc(Cl)c(Cl)c1)c1ccc(F)c([N+](=O)[O-])c1 | – | 1100 | – | –

Row | SMILES | solubility kinetic at 18 h [1] [µM] | EC50 (Leishmania mexicana) [nM] | t1/2 [2] [min] | EC50 (BJ) [nM]
22 | O=C(Nc1cccc(-c2ncco2)c1)c1cc([N+](=O)[O-])c(F)cc1F | 9.4 (≈ 3.25 µg/mL) | 700 | 0.6 | 1500
23 | Cc1ccc(-c2nc3ccccc3s2)cc1NC(=O)c1ccc(F)c(C(F)(F)F)c1 | – | 21000 | – | –
24 | O=C(Nc1ccc(Cl)c(Cl)c1)c1cc([N+](=O)[O-])c(F)cc1F | – | 200 | – | 2400
25 | Cc1ccc(-c2nc3ccccc3o2)cc1NC(=O)c1cc([N+](=O)[O-])c(N2CCNCC2)cc1Cl | 12.8 (≈ 6.3 µg/mL) | 200 | 120 | 19100
26 | O=C(Nc1cccc(-c2ncco2)c1)c1ccc(N2CCNCC2)c([N+](=O)[O-])c1 | – | 3100 | – | –
27 | Cc1cc(Cl)c(Cl)cc1NC(=O)c1ccc(N2CCNCC2)c([N+](=O)[O-])c1 | 31 (≈ 12.7 µg/mL) | 800 | 67 | 24900
28 | Cc1ccc(-c2nc3ccccc3s2)cc1NC(=O)c1ccc(N2CCNCC2)c([N+](=O)[O-])c1 | – | 300 | – | 8600
29 | Cc1ccc(-c2nc3ccccc3s2)cc1NC(=O)c1cc([N+](=O)[O-])c(Cl)cc1F | – | 2000 | – | –
30 | O=C(Nc1cnc(Cl)c(Cl)c1)c1cc([N+](=O)[O-])c(F)cc1F | – | 200 | – | 1600
31 | Cc1ccc(-c2nc3ccccc3s2)cc1NC(=O)c1cc([N+](=O)[O-])c(Cl)cc1Cl | – | 4300 | – | –
32 | O=C(Nc1ccc(Cl)c(Cl)c1)c1cc([N+](=O)[O-])c(F)cc1Cl | – | 900 | – | 4200
33 | N#Cc1ccc(NC(=O)c2ccc(N3CCNCC3)c([N+](=O)[O-])c2)cc1 | – | 5400 | – | –
34 | Cc1ccc(-c2nc3ccccc3s2)cc1NC(=O)c1cc([N+](=O)[O-])c(NC2CCN(C)CC2)cc1Cl | – | 800 | – | 9200
35 | O=C(Nc1ccc(F)c(F)c1)c1cc([N+](=O)[O-])c(F)cc1Cl | – | 1300 | – | –
36 | Cc1ccc(-c2nc3ccccc3s2)cc1NC(=O)c1cc([N+](=O)[O-])ccc1C(F)(F)F | – | 56000 | – | –
37 | Cc1ccc(-c2nc3ccccc3s2)cc1NC(=O)c1ccc(Br)cc1F | – | 45000 | – | –
38 | Cc1ccc(-c2nc3ccccc3s2)cc1NC(=O)c1cnc(Cl)cc1Cl | – | 9800 | – | –
39 | Cc1ccc(-c2nc3ccccc3s2)cc1NC(=O)c1cc([N+](=O)[O-])c(F)cc1Cl | – | 1200 | – | –
40 | Cc1ccc(-c2nc3ccccc3s2)cc1NC(=O)c1ccc(F)c([N+](=O)[O-])c1 | – | 1200 | – | –
41 | O=C(Nc1cccc(-c2nccs2)c1)c1cc([N+](=O)[O-])c(F)cc1F | – | 400 | – | 1500
42 | Cc1cc(Cl)c(Cl)cc1NC(=O)c1ccc(F)c([N+](=O)[O-])c1 | – | 2400 | – | –

Row | SMILES | solubility kinetic at 18 h [1] [µM] | EC50 (Leishmania mexicana) [nM] | t1/2 [2] [min] | EC50 (BJ) [nM]
43 | O=C(Nc1ccc(F)cc1)c1cc([N+](=O)[O-])c(F)cc1Cl | – | 1200 | – | –
44 | O=C(Nc1cccc(-c2ccccn2)c1)c1cc([N+](=O)[O-])c(F)cc1Cl | – | 1100 | – | –
45 | O=C(Nc1cncc(-c2nc3ccccc3o2)c1)c1ccc(N2CCNCC2)c([N+](=O)[O-])c1 | 15 (≈ 6.67 µg/mL) | 500 | 138 | 20000
46 | Cc1ccc(-c2nc3ccccc3s2)cc1NC(=O)c1cc([N+](=O)[O-])c(F)cc1F | 22 (≈ 9.36 µg/mL) | 600 | 27 | > 25000
47 | O=C(Nc1cncc(-c2nc3ccccc3o2)c1)c1cc([N+](=O)[O-])c(F)cc1Cl | – | 1000 | – | 2900
48 | Cc1ccc(-c2nc3ccccc3s2)cc1NC(=O)c1cnccc1Cl | – | 8800 | – | –
49 | O=C(Nc1cccnc1)c1cc([N+](=O)[O-])c(F)cc1Cl | – | 4600 | – | –
50 | Cc1ccc(-c2nc3ccccc3s2)cc1NC(=O)c1cc([N+](=O)[O-])c(N2CC3(COC3)C2)cc1Cl | – | 29000 | – | –
51 | Cc1ccc(-c2nc3ccccc3s2)cc1NC(=O)c1cc([N+](=O)[O-])c(N2CC3(CN(C(=O)OC(C)(C)C)C3)C2)cc1Cl | – | 63000 | – | –
52 | O=C(Nc1cncc(-c2nc3ccccc3s2)c1)c1cc([N+](=O)[O-])c(N2CCNCC2)cc1Cl | 6.3 (≈ 3.12 µg/mL) | 600 | 130 | 15300
53 | O=C(Nc1cccc(-c2nccs2)c1)c1cc([N+](=O)[O-])c(N2CCNCC2)cc1Cl | – | 1500 | – | –
54 | CN1CCN(c2cc(Cl)c(C(=O)Nc3cccc(-c4nccs4)c3)cc2[N+](=O)[O-])CC1 | – | 2100 | – | –
55 | Cc1ccc(-c2nc3ccccc3s2)cc1NC(=O)c1cc([N+](=O)[O-])c(NCCNC(=O)OC(C)(C)C)cc1Cl | – | 700 | – | > 25000
56 | N#Cc1ccc(NC(=O)c2cc([N+](=O)[O-])c(F)cc2Cl)cc1 | – | 1000 | – | –
57 | COc1ccncc1C(=O)Nc1cc(-c2nc3ccccc3s2)ccc1C | – | 31000 | – | –
58 | Cc1ccc(C(F)(F)F)cc1NC(=O)c1cc([N+](=O)[O-])c(F)cc1Cl | – | 1700 | – | –
59 | Cc1ccc(-c2nc3ccccc3s2)cc1NC(=O)c1cc([N+](=O)[O-])c(N2CCNCC2)cc1Cl | – | 700 | – | > 14500
60 | O=C(Nc1cccc(-c2nc3ccccc3o2)c1)c1cc([N+](=O)[O-])c(F)cc1Cl | – | 900 | – | > 30000
61 | O=C(Nc1cccc(-c2ncco2)c1)c1cc([N+](=O)[O-])c(F)cc1Cl | – | 900 | – | –
62 | Cc1ccc(-c2nc3ccccc3o2)cc1NC(=O)c1cc([N+](=O)[O-])c(F)cc1Cl | – | 400 | – | 16000
63 | CN1CCN(c2cc(Cl)c(C(=O)Nc3cncc(-c4nc5ccccc5s4)c3)cc2[N+](=O)[O-])CC1 | – | 900 | – | > 30000

Row | SMILES | solubility kinetic at 18 h [1] [µM] | EC50 (Leishmania mexicana) [nM] | t1/2 [2] [min] | EC50 (BJ) [nM]
64 | Cc1ccc(-c2nc3ccccc3s2)cc1NC(=O)c1cc([N+](=O)[O-])ccc1F | – | 64000 | – | –
65 | Cc1ccc(-c2nc3ccccc3s2)cc1NC(=O)c1cnccc1O | – | 53000 | – | –
66 | CC(=O)Nc1cccc(NC(=O)c2cc([N+](=O)[O-])c(F)cc2Cl)c1 | – | 2900 | – | –
67 | O=C(Nc1ccc(Cl)c(Cl)c1)c1ccc(N2CCNCC2)nc1 | – | 1400 | – | –
68 | O=C(Nc1cccc(-c2cccnc2)c1)c1cc([N+](=O)[O-])c(F)cc1Cl | – | 2000 | – | –
69 | Cc1ccc(-c2nc3ccccc3s2)cc1NC(=O)c1ccc(Br)cc1Cl | – | 57000 | – | –
70 | Cc1ccc(-c2nc3ccccc3s2)cc1NC(=O)c1cnccc1F | – | 27000 | – | –
71 | Cc1cc(Cl)c(Cl)cc1NC(=O)c1ccc(N2CCNCC2)c(C#N)c1 | 3.6 (≈ 1.4 µg/mL) | 900 | 48 | 13500
72 | O=C(Nc1cccc(-c2nc3ccccc3o2)c1)c1cc([N+](=O)[O-])c(F)cc1F | – | 800 | – | 4500
73 | Cc1ccc(-c2nc3ccccc3s2)cc1NC(=O)c1cc([N+](=O)[O-])c(N2CC3(CNC3)C2)cc1Cl | – | 700 | – | 11300
74 | Cc1ccc(-c2nc3ccccc3s2)cc1NC(=O)c1cc([N+](=O)[O-])c(NCCN)cc1Cl | – | 300 | – | 6300
75 | O=C(Nc1ccc(Cl)cc1)c1cc([N+](=O)[O-])c(F)cc1Cl | – | 1100 | – | –
76 | Cc1ccc(-c2nc3ccccc3s2)cc1NC(=O)c1cc([N+](=O)[O-])c(NCCN(C)C)cc1Cl | – | 800 | – | 17200
77 | Cc1ccc(-c2nc3ccccc3s2)cc1NC(=O)c1ccc(Cl)nc1 | – | 8200 | – | –
78 | O=C(Nc1cncc(-c2nc3ccccc3o2)c1)c1cc([N+](=O)[O-])c(F)cc1F | – | 500 | – | > 30000
79 | Cc1ccc(C)c(NC(=O)c2cc([N+](=O)[O-])c(F)cc2Cl)c1 | – | 2400 | – | –
80 | Cc1cc(Cl)c(Cl)cc1NC(=O)c1cc([N+](=O)[O-])c(F)cc1F | – | 300 | – | 1300
81 | Cc1cc(Cl)c(Cl)cc1NC(=O)c1cc([N+](=O)[O-])c(F)cc1Cl | – | 800 | – | 4200
